{
  "source": "paper PMC8897028",
  "about": "(Acta Pharmaceutica Sinica. B, 2021)",
  "type_in_all_cases": "cell-based, human",
  "key": {"[1]": {"tested_on": "HEK293 cells expressing hTRPV3", "assay": "cell death assay", "settings": "12 h, n = 4", "how_it_was_run": "(§1)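 HEK293 cells 12 h after hTRPV3 transfection, or HaCaT cells, were seeded in six-well plates, randomly split into 6 groups, and treated 12 h in culture medium. Cells were detached with 0.25% trypsin (HEK293 1 min; HaCaT 7 min), centrifuged, and stained 30 min in PBS with Hoechst and PI. Five random fields per group were imaged. Death ratio = PI-labelled over Hoechst-labelled nuclei, averaged over five images; n = 4.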"}, "[2]": {"tested_on": "HaCaT cells", "assay": "cell death assay", "settings": "IAB added with carvacrol 300 μmol/L; 12 h", "how_it_was_run": "as §1"}, "[3]": {"tested_on": "HEK293 cells expressing hTRPV3", "assay": "cell proliferation MTT assay, HEK293 cells transfected with hTRPV3", "settings": "IAB at 10 and 100 μmol/L with carvacrol 300 μmol/L, 24 h", "how_it_was_run": "(§2)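 hTRPV3-transfected HEK293 or HaCaT cells were plated at 5 × 10^3 per well for 24 h, then exposed 24 h to TRPV3 activator and/or inhibitor in culture medium. MTT (5 mg/mL solution) was added for 4 h. Medium was removed, formazan dissolved in DMSO, and absorbance read at 490 nm.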"}, "[4]": {"tested_on": "HaCaT cells", "assay": "cell proliferation MTT assay, HaCaT cells", "settings": "IAB at 10 and 100 μmol/L with carvacrol 300 μmol/L, 24 h", "how_it_was_run": "as §2"}},
  "data": [
    {"smiles": "O=C(/C=C/c1ccc(O)c(O)c1)O[C@@H]1[C@H](O)C[C@@](O)(C(=O)O)C[C@H]1OC(=O)/C=C/c1ccc(O)c(O)c1", "note": "[IAB, isochlorogenic acid B]", "values": [
      {"measurement": "cell death ratio", "setting": "[1]; IAB 10 μmol/L with carvacrol 300 μmol/L", "value": "11.7 ± 0.9", "unit": "%"},
      {"measurement": "cell death ratio", "setting": "[1]; IAB 100 μmol/L with carvacrol 300 μmol/L", "value": "9.9 ± 1.2", "unit": "%"},
      {"measurement": "HaCaT cell death", "setting": "[2]", "value": "dose-dependent reduction of HaCaT cell death"},
      {"measurement": "reversal of overactive TRPV3-induced inhibition of cell proliferation", "setting": "[3]", "value": "significantly reversed"},
      {"measurement": "reversal of overactive TRPV3-induced inhibition of cell proliferation", "setting": "[4]", "value": "significantly reversed"}
    ]}
  ]
}
